Common to all, as to type: functional
In test [1] the test system is Nakaseomyces glabratus. The test can be described thus: Antifungal activity against Candida glabrata clinical isolate obtained from cervicovaginal candidiasis patient assessed as susceptible dose-dependent isolates by broth microdilution method. Put shortly: (§1)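 C. glabrata isolates were recovered from cervicovaginal swabs. Species was identified by in-house species-specific real-time PCR and confirmed on chromogenic Candida agar. Susceptibility was tested by CLSI M27-A2 broth microdilution, and isolates were classed as S, S-DD or R from the MIC. Voriconazole categories used proposed breakpoints.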

The subject of test [2] is Nakaseomyces glabratus. The test can be described thus: Antifungal activity against Candida glabrata clinical isolate obtained from cervicovaginal candidiasis patient assessed as susceptible isolates by broth microdilution method. Put shortly: as §1
Test [3] relates to Nakaseomyces glabratus. As to the kind of experiment: Antifungal activity against Candida glabrata clinical isolate overexpressing CDR1 gene obtained from cervicovaginal candidiasis patient assessed as resistant isolates by broth microdilution method. Put shortly:
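Cervicovaginal swab isolates were classed by CLSI M27-A2 broth microdilution MIC. For expression, RNA came from mid-log cultures, column-purified and DNase-treated. Duplex qRT-PCR measured CDR1 (also PDH1, PDR1) against ACT1 as control, in triplicate independent amplifications from the same RNA. A ≥3-fold rise in CDR1 expression […].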

The subject of test [4] is Nakaseomyces glabratus. As to the kind of experiment: Antifungal activity against Candida glabrata clinical isolate obtained from vulvovaginal candidiasis patient assessed as susceptible isolates by broth microdilution method. Put shortly: as §1
For test [5], the system named is Nakaseomyces glabratus. As to the kind of experiment: Antifungal activity against Candida glabrata clinical isolate obtained from vulvovaginal candidiasis patient assessed as resistant isolates by broth microdilution method. The method in brief: as §1

As to `C[C@@H](c1ncncc1F)[C@](O)(Cn1cncn1)c1ccc(F)cc1F` [VORICONAZOLE], the Activity was found to be 13.7% in the test on Nakaseomyces glabratus [1], 62.3% in the test with Nakaseomyces glabratus [2] and 24% in the test on Nakaseomyces glabratus [3].
Take `OC(Cn1cncn1)(Cn1cncn1)c1ccc(F)cc1F` [FLUCONAZOLE]: the Activity in the test with Nakaseomyces glabratus [4] is given as 15.2%; in the test with Nakaseomyces glabratus [5], 51.8%; in the test on Nakaseomyces glabratus [1] it was 42.2%; with Nakaseomyces glabratus [2] it was 30.9%; in the test on Nakaseomyces glabratus [3] it was 26.9%.
`Clc1ccc(COC(Cn2ccnc2)c2ccc(Cl)cc2Cl)c(Cl)c1` (stereo not given) [MICONAZOLE]: the Activity in the test with Nakaseomyces glabratus [1] turned out to be 0%; in the test on Nakaseomyces glabratus [2] it was 100%.

Values taken from ChEMBL document CHEMBL1275490, “Antifungal resistance of Candida glabrata vaginal isolates and development of a quantitative reverse transcription-PCR-based azole susceptibility assay” (2008).
